{
  "source": "ChEMBL document CHEMBL3414569",
  "about": "“Amino acid modified xanthone derivatives: novel, highly promising membrane-active antimicrobials for multidrug-resistant Gram-positive bacterial infections” (J Med Chem, 2015)",
  "key": {"Staphylococcus aureus [1]": {"tested_on": "Staphylococcus aureus", "assay": "Antimicrobial activity against Staphylococcus aureus ATCC 29213 by broth macrodilution method", "type": "functional", "in_short": "(§1)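 Broth macrodilution MIC in Mueller Hinton broth following CLSI guidelines. Inoculum was prepared by direct colony suspension from an 18−20 h tryptic soy agar plate.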"}, "Staphylococcus aureus [2]": {"tested_on": "Staphylococcus aureus", "assay": "Antimicrobial activity against Staphylococcus aureus ATCC 29213 at 0.5 times MIC measured after 17 passages by multistep passage drug resistance selection study relative to wild type Staphylococcus aureus ATCC 29213 before passage", "type": "functional", "in_short": "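Multipassage selection in S. aureus ATCC29213 across an eight-concentration dilution series. Growth was read after 20−22 h. Bacteria growing at 0.5 × MIC were repassaged into a fresh series, 17 passages in total. Resistance was defined as a more than 4-fold rise over the initial MIC.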"}, "Staphylococcus aureus [3]": {"tested_on": "Staphylococcus aureus", "assay": "Antimicrobial activity against Staphylococcus aureus DM4001 by broth macrodilution method", "type": "functional", "in_short": "as §1"}, "Staphylococcus aureus [4]": {"tested_on": "Staphylococcus aureus", "assay": "Antimicrobial activity against Staphylococcus aureus ATCC 29213 in presence of 4% BSA by broth macrodilution method", "type": "functional", "in_short": "(§2)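 MIC by CLSI broth macrodilution in Mueller Hinton broth, with BSA added to the bacterial suspension at a final 4% w/v. Inoculum was made by direct colony suspension from an 18−20 h tryptic soy agar plate.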"}, "Staphylococcus aureus [5]": {"tested_on": "Staphylococcus aureus", "assay": "Antimicrobial activity against methicillin resistant Staphylococcus aureus DM21455 in absence of 4% BSA by broth macrodilution method", "type": "functional", "in_short": "as §1"}, "Staphylococcus aureus [6]": {"tested_on": "Staphylococcus aureus", "assay": "Antimicrobial activity against methicillin resistant Staphylococcus aureus DM21455 in presence of 4% BSA by broth macrodilution method", "type": "functional", "in_short": "as §2"}, "Staphylococcus aureus [7]": {"tested_on": "Staphylococcus aureus", "assay": "Antimicrobial activity against Staphylococcus aureus ATCC 29213 in absence of 4% BSA by broth macrodilution method", "type": "functional", "in_short": "as §1"}, "Bacillus cereus": {"tested_on": "Bacillus cereus", "assay": "Antimicrobial activity against Bacillus cereus ATCC 11778 by broth macrodilution method", "type": "functional", "in_short": "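CLSI broth macrodilution in Mueller Hinton broth. Inoculum was made by direct colony suspension from colonies on an 18−20 h tryptic soy agar plate. The value is the MIC.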"}, "[8]": {"assay": "Induction of hemolysis in New Zealand white rabbit RBC after 1 hr", "type": "cell-based, Oryctolagus cuniculus, Erythrocyte", "details": "for HC50 at 1 h: New Zealand white, red blood cells (RBC)", "in_short": "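Fresh red blood cells isolated from New Zealand white rabbits. Lysis measured over a compound concentration series; HC50 taken as the concentration lysing 50% of RBCs.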"}, "Staphylococcus aureus [9]": {"tested_on": "Staphylococcus aureus", "assay": "Antimicrobial activity against methicillin resistant Staphylococcus aureus DM21455 by broth macrodilution method", "type": "functional", "in_short": "as §1"}, "Staphylococcus aureus [10]": {"tested_on": "Staphylococcus aureus", "assay": "Antimicrobial activity against methicillin resistant Staphylococcus aureus DM09809R by broth macrodilution method", "type": "functional", "in_short": "as §1"}, "[11]": {"assay": "Selectivity index, ratio of HC50 for induction of hemolysis in New Zealand white rabbit RBC to MIC for Staphylococcus aureus DM09809R"}, "[12]": {"assay": "Retention time of the compound", "type": "physicochemical", "in_short": "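Reverse-phase HPLC of 20 μL injections of a 10 μg/mL sample at 1 mL/min. Gradient: 5−55% ACN over 5 min, then 55−95% over 15 min.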"}, "[13]": {"assay": "Selectivity index, ratio of HC50 for induction of hemolysis in New Zealand white rabbit RBC to MIC for Bacillus cereus ATCC 11778"}, "[14]": {"assay": "Selectivity index, ratio of HC50 for induction of hemolysis in New Zealand white rabbit RBC to MIC for Staphylococcus aureus DM4001"}, "[15]": {"assay": "Selectivity index, ratio of HC50 for induction of hemolysis in New Zealand white rabbit RBC to MIC for Staphylococcus aureus DM21455"}, "Staphylococcus aureus [16]": {"tested_on": "Staphylococcus aureus", "assay": "Antimicrobial activity against Staphylococcus aureus ATCC 29213 infected in mouse cornea infection model assessed as reduction in viable bacterial count at 0.3% solution applied topically 5 times/day dosed 1 day after infection relative to control", "type": "functional", "in_short": "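Mouse cornea given three superficial 1 mm scratches on one eye under ketamine/xylazine, then 10 μL of S. aureus ATCC 29213 suspension (1 × 10^8 CFU/mL in USP phosphate buffer) applied topically. Treated topically 5 times/day from day 1 postinfection; PBS negative control; 4 mice/group killed on days 1, 2 and 3. Corneas homogenized in 0.9% NaCl with 0.25% BSA, plated in duplicate on TSA (48 h, 35 °C); log10 CFU/cornea.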"}},
  "data": [
    {"molecule": "CCn1cc(C(=O)O)c(=O)c2cc(F)c(N3CCNCC3)cc21", "note": "[NORFLOXACIN]", "values": [
      {"measurement": "MIC", "setting": "Staphylococcus aureus [1]", "value": 2, "unit": "µg/mL"},
      {"measurement": "Ratio", "setting": "Staphylococcus aureus [2]", "value": 64}
    ]},
    {"molecule": "COc1c(OCCCCBr)cc2oc3cc(OCCCCBr)c(CCC(C)C)c(O)c3c(=O)c2c1CCC(C)C", "values": [
      {"measurement": "MIC", "setting": "Staphylococcus aureus [3]", "value": "> 50", "unit": "µg/mL"}
    ]},
    {"molecule": "CCCCCCCCCC(=O)N[C@@H](Cc1c[nH]c2ccccc12)C(=O)N[C@H](CC(N)=O)C(=O)N[C@@H](CC(=O)O)C(=O)N[C@@H]1C(=O)NCC(=O)N[C@@H](CCCN)C(=O)N[C@@H](CC(=O)O)C(=O)N[C@H](C)C(=O)N[C@@H](CC(=O)O)C(=O)NCC(=O)N[C@H](CO)C(=O)N[C@@H]([C@H](C)CC(=O)O)C(=O)N[C@@H](CC(=O)c2ccccc2N)C(=O)O[C@@H]1C", "values": [
      {"measurement": "MIC", "setting": "Staphylococcus aureus [4]", "value": 6.25, "unit": "µg/mL"},
      {"measurement": "MIC", "setting": "Staphylococcus aureus [5]", "value": 0.39, "unit": "µg/mL"},
      {"measurement": "MIC", "setting": "Staphylococcus aureus [6]", "value": 6.25, "unit": "µg/mL"},
      {"measurement": "MIC", "setting": "Staphylococcus aureus [7]", "value": 0.39, "unit": "µg/mL"}
    ]},
    {"molecule": "COc1c(OCC(=O)O)cc2oc3cc(OCC(=O)O)c(CC=C(C)C)c(O)c3c(=O)c2c1CC=C(C)C", "values": [
      {"measurement": "MIC", "setting": "Staphylococcus aureus [3]", "value": "> 50", "unit": "µg/mL"},
      {"measurement": "MIC", "setting": "Bacillus cereus", "value": "> 50", "unit": "µg/mL"},
      {"measurement": "HC50 at 1 h", "setting": "[8]", "value": "> 400", "unit": "µg/mL"},
      {"measurement": "MIC", "setting": "Staphylococcus aureus [9]", "value": "> 50", "unit": "µg/mL"},
      {"measurement": "MIC", "setting": "Staphylococcus aureus [10]", "value": "> 50", "unit": "µg/mL"}
    ]},
    {"molecule": "COc1c(OCC(=O)N[C@@H](CCCNC(=N)N)C(=O)OC(C)(C)C)cc2oc3cc(OCC(=O)N[C@@H](CCCNC(=N)N)C(=O)OC(C)(C)C)c(CC=C(C)C)c(O)c3c(=O)c2c1CC=C(C)C", "values": [
      {"measurement": "MIC", "setting": "Staphylococcus aureus [3]", "value": 12, "unit": "µg/mL"},
      {"measurement": "Selectivity Index", "setting": "[11]", "value": 7},
      {"measurement": "Retention_time", "setting": "[12]", "value": 9.51, "unit": "min"},
      {"measurement": "MIC", "setting": "Bacillus cereus", "value": 12, "unit": "µg/mL"},
      {"measurement": "Selectivity Index", "setting": "[13]", "value": 7},
      {"measurement": "Selectivity Index", "setting": "[14]", "value": 7},
      {"measurement": "HC50 at 1 h", "setting": "[8]", "value": 79, "unit": "µg/mL"},
      {"measurement": "Selectivity Index", "setting": "[15]", "value": 7},
      {"measurement": "MIC", "setting": "Staphylococcus aureus [9]", "value": 12, "unit": "µg/mL"},
      {"measurement": "MIC", "setting": "Staphylococcus aureus [10]", "value": 12, "unit": "µg/mL"}
    ]},
    {"molecule": "CCCCCCCCNCCC[C@@H](C)[C@H]1CC[C@H]2[C@H]3[C@H](OCCCN)C[C@H]4C[C@H](OCCCN)CC[C@]4(C)[C@H]3C[C@H](OCCCN)[C@]12C", "values": [
      {"measurement": "MIC", "setting": "Staphylococcus aureus [3]", "value": 0.4, "unit": "µg/mL"},
      {"measurement": "Selectivity Index", "setting": "[11]", "value": 73},
      {"measurement": "MIC", "setting": "Bacillus cereus", "value": 0.4, "unit": "µg/mL"},
      {"measurement": "Selectivity Index", "setting": "[13]", "value": 73},
      {"measurement": "Selectivity Index", "setting": "[14]", "value": 73},
      {"measurement": "MHC", "setting": "[8]; erythrocyte, 1 h", "value": 29, "unit": "µg/mL"},
      {"measurement": "Selectivity Index", "setting": "[15]", "value": 73},
      {"measurement": "MIC", "setting": "Staphylococcus aureus [9]", "value": 0.4, "unit": "µg/mL"},
      {"measurement": "MIC", "setting": "Staphylococcus aureus [10]", "value": 0.4, "unit": "µg/mL"}
    ]},
    {"molecule": "COc1c(O)cc2oc3cc(O)c(CC=C(C)C)c(O)c3c(=O)c2c1CC=C(C)C", "note": "[MANGOSTIN]", "values": [
      {"measurement": "MIC", "setting": "Staphylococcus aureus [3]", "value": 2, "unit": "µg/mL"},
      {"measurement": "Selectivity Index", "setting": "[11]", "value": 5},
      {"measurement": "MIC", "setting": "Bacillus cereus", "value": 2, "unit": "µg/mL"},
      {"measurement": "Selectivity Index", "setting": "[13]", "value": 5},
      {"measurement": "Selectivity Index", "setting": "[14]", "value": 5},
      {"measurement": "Selectivity Index", "setting": "[15]", "value": 5},
      {"measurement": "MIC", "setting": "Staphylococcus aureus [9]", "value": 2, "unit": "µg/mL"},
      {"measurement": "MIC", "setting": "Staphylococcus aureus [10]", "value": 2, "unit": "µg/mL"}
    ]},
    {"molecule": "CCOC(=O)[C@H](CCCNC(=N)N)NC(=O)COc1cc2oc3cc(OCC(=O)N[C@@H](CCCNC(=N)N)C(=O)OCC)c(OC)c(CC=C(C)C)c3c(=O)c2c(O)c1CC=C(C)C", "values": [
      {"measurement": "MIC", "setting": "Staphylococcus aureus [3]", "value": 6, "unit": "µg/mL"},
      {"measurement": "Selectivity Index", "setting": "[11]", "value": 5},
      {"measurement": "Retention_time", "setting": "[12]", "value": 8.38, "unit": "min"},
      {"measurement": "MIC", "setting": "Bacillus cereus", "value": 12, "unit": "µg/mL"},
      {"measurement": "Selectivity Index", "setting": "[13]", "value": 5},
      {"measurement": "Selectivity Index", "setting": "[14]", "value": 9},
      {"measurement": "HC50 at 1 h", "setting": "[8]", "value": 56, "unit": "µg/mL"},
      {"measurement": "Selectivity Index", "setting": "[15]", "value": 9},
      {"measurement": "MIC", "setting": "Staphylococcus aureus [9]", "value": 6, "unit": "µg/mL"},
      {"measurement": "MIC", "setting": "Staphylococcus aureus [10]", "value": 12, "unit": "µg/mL"}
    ]},
    {"molecule": "O=c1c2ccc(OCCCCBr)cc2oc2cc(OCCCCBr)cc(O)c12", "values": [
      {"measurement": "MIC", "setting": "Staphylococcus aureus [3]", "value": "> 50", "unit": "µg/mL"}
    ]},
    {"molecule": "COc1c(N2CCNC(C)C2)c(F)cc2c(=O)c(C(=O)O)cn(C3CC3)c12", "note": "(stereo not drawn) [GATIFLOXACIN]", "values": [
      {"measurement": "MIC", "setting": "Staphylococcus aureus [1]", "value": 0.1, "unit": "µg/mL"},
      {"measurement": "Ratio", "setting": "Staphylococcus aureus [2]", "value": 64},
      {"measurement": "Ratio", "setting": "Staphylococcus aureus [16]", "value": 2.06}
    ]}
  ]
}
